GI50 data for eight molecules are collected here from ChEMBL document CHEMBL1158140, “Abietane diterpenoids from Salvia pachyphylla and S. clevelandii with cytotoxic activity against human cancer cell lines” (2006).

In general, GI50 refers to the concentration that inhibits growth by half.

Where only a bound is given, the exact number is not on record here.

Common to all, as to assay type: functional
Assay [1] concerns HBL-100. Description: Cytotoxicity against human HBL100 cells after 48 hrs by SRB assay. The note with it: HBL-100, 48 h. The gist of the method: (§1)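 RPMI 1640 with 5% heat-inactivated FCS and 2 mM L-glutamine, 37 °C, 5% CO2. Seeded per well at 6000 (SW1573, HBL-100), 7000 (A2780), 12 000 (WiDr) or 15 000 (T-47D). Triplicate, 1-100 µM from day 1 for 48 h; DMSO 0.25% v/v control. TCA-fixed, SRB OD 490 nm. Percentage growth from T0, T and control ODs gives GI50, mean ± SD of 3-5 experiments.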

For assay [2], the system named is WiDr. Briefly: Cytotoxicity against human WiDr cells after 48 hrs by SRB assay. The gist of the method:
as §1
(In general: In SRB staining, fixed cells bind dye roughly in proportion to their protein.)

Assay [3] relates to SW1573. Briefly: Cytotoxicity against human SW1573 cells after 48 hrs by SRB assay. Conditions: SW1573, 48 h. The gist of the method:
as §1

In assay [4] the test system is A2780. Description: Cytotoxicity against human A2780 cells after 48 hrs by SRB assay. The note with it: A2780, 48 h. The gist of the method:
as §1

Assay [5] relates to T47D. Description: Cytotoxicity against human T47D cells after 48 hrs by SRB assay. The gist of the method: as §1

In the case of `CC(C)C1=C[C@]2(O)CC[C@H]3C(C)(C)CCC[C@]3(C)C2=CC1=O`, the GI50 in assay [1] is 26 µM; in assay [2], 83 µM; in assay [3], 29 µM; in assay [4], 19 µM; in assay [5], 82 µM.

Take `CC(CO)c1cc2c(c(O)c1O)[C@@]13CCCC(C)(C)[C@@H]1C[C@@H]2OC3=O` (stereo not given in full): the GI50 in assay [1] worked out at 3.6 µM; in assay [2] it was 28 µM; in assay [3] it was 9 µM; in assay [4] it was 3.6 µM; in assay [5] it was 35 µM.

For the molecule `CC(C)c1cc2c(c(O)c1O)[C@@]13CCCC(C)(C)[C@@H]1C[C@@H]2OC3`, the GI50 in assay [1] stood at 4.6 µM; in assay [2], 32 µM; in assay [3], 22 µM; in assay [4] it was 5.4 µM; in assay [5], 32 µM.

As for `COc1cc2c(cc1C(C)C)C(=O)C=C1C(C)(C)CCC[C@@]12C`, the GI50 was 16 µM in assay [1]; 29 µM in assay [2]; 18 µM in assay [3]; 16 µM in assay [4]; 33 µM in assay [5].

Consider `CC(C)c1cc2c(c(O)c1O)[C@@]13CCCC(C)(C)[C@@H]1C[C@@H]2OC3=O` [CARNOSOL], for which the GI50 amounted to 3.9 µM in assay [1]; 26 µM in assay [2]; 10 µM in assay [3]; 3.6 µM in assay [4]; 24 µM in assay [5].

On to `CC(C)c1cc2c(c(O)c1O)[C@@]13CCCC(C)(C)[C@@H]1[C@@H](O)[C@@H]2OC3=O` [ISOROSMANOL], for which the GI50 in assay [1] was 17 µM; in assay [2], more than 100 µM; in assay [3] it was 23 µM; in assay [4] it was 19 µM; in assay [5], more than 100 µM.

Turning to `CC(C)C1=C[C@@]23CC[C@H]4C(C)(C)CCC[C@]4(CO2)C3=C(O)C1=O` [PACHYPHYLLONE], the GI50 in assay [1] worked out at 22 µM; in assay [2], 36 µM; in assay [3], 23 µM; in assay [4], 14 µM; in assay [5] it was 32 µM.

In the case of `CC(C)c1cc(C=O)c2c(c1O)OC(=O)[C@@]21CCCC(C)(C)[C@@H]1C=O` [ROSMADIAL], the GI50 is 26 µM in assay [1]; 59 µM in assay [2]; 32 µM in assay [3]; 36 µM in assay [4]; 48 µM in assay [5].
